Experimental findings from PubChem BioAssay AID504907 (The Scripps Research Institute Molecular Screening Center, 2011) are described below.

The target in the assay is Glucose-6-phosphatase catalytic subunit 1 (Homo sapiens) (UniProt P35575). In words: endogenous G6PC mRNA suppression, late-stage follow-up, mechanism study for RORA inverse agonist project, cell-based, real-time PCR, fluorescence, assay provider (AID 504907). The settings on record: HepG2 G6PC mRNA RT-qPCR, 20 h, at 10 µM, stronger effect = lower value. In outline:
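Times: compound treatment for 20 h / System: HepG2 cells, native G6Pase gene / Signal: SYBR Green real-time RT-PCR of G6Pase mRNA / Benchmarks: vehicle cells, ROR-targeting siRNA as inhibition reference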
(Quantitative PCR measures a nucleic acid by following its amplification.)

Sequence of Glucose-6-phosphatase catalytic subunit 1 (Homo sapiens) (P35575 whole entry, looked up): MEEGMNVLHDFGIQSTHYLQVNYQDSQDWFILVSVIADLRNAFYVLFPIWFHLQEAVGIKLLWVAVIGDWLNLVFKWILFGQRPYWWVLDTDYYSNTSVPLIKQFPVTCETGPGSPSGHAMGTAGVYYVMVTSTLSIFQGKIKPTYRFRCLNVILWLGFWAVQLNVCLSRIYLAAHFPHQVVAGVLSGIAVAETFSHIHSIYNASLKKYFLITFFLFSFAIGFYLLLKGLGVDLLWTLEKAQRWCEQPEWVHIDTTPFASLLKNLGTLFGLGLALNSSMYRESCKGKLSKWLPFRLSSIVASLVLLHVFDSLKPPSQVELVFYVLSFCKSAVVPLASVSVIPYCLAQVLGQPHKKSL

Take `O=S(=O)(Nc1ccc(C(O)(C(F)(F)F)C(F)(F)F)cc1)c1cccs1`: the relative mRNA level came to 0.279 (with RORA + RORG siRNA) and 0.676 (with control siRNA).
